According to ChEMBL document CHEMBL1833819, “Dihydroquinazolines as a novel class of Trypanosoma brucei trypanothione reductase inhibitors: discovery, synthesis, and characterization of their binding mode by protein crystallography” (J Med Chem, 2011):

What was measured:
[1] = target: Trypanothione reductase (Trypanosoma brucei brucei, UniProt P39051); experiment: Inhibition of recombinant trypanothione reductase from Trypanosoma brucei brucei S427 by DTNB-coupled spectrophotometric assay
Summary of the method: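 Recombinant T. brucei brucei S427 TryR tested in a nonenzymatically coupled spectrophotometric assay, where DTNB reduction to TNB is followed as A412 increase. IC50 is the mean of independent duplicates (at least two replicates).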

[2] = target: Trypanothione reductase (Trypanosoma cruzi, UniProt P28593); experiment: Inhibition of trypanothione reductase from Trypanosoma cruzi by DTNB-coupled spectrophotometric assay
[3] = target: T1, Glutathione reductase, mitochondrial (Homo sapiens, UniProt P00390); experiment: Inhibition of human glutathione reductase
T1 sequence (P00390 whole entry): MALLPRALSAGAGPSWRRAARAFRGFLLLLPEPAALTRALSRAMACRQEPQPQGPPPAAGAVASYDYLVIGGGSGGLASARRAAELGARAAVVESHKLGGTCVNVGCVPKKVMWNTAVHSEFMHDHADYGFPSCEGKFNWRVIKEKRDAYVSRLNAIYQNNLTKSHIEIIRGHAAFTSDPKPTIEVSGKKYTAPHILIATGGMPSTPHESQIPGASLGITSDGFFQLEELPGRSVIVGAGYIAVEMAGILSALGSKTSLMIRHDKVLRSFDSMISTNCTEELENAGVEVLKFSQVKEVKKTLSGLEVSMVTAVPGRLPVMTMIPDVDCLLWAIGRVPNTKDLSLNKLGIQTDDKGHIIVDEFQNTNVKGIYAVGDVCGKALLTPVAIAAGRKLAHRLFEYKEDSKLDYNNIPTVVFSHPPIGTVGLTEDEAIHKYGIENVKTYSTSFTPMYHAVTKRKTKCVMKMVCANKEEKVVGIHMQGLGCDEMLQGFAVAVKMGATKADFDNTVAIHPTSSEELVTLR

[4] = system: Trypanosoma brucei brucei; experiment: Antitrypanosomal activity against blood stream form Trypanosoma brucei brucei by resazurin fluorescence-based viability assay; format: functional, organism-based
Summary of the method: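 Bloodstream-form T. b. brucei parasites and MRC5 cells were assayed in resazurin fluorescence-based viability tests. […] Pentamidine served as the positive control in all T. brucei plates.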

Chain of Trypanothione reductase (Trypanosoma cruzi, UniProt P28593) (P28593 whole entry): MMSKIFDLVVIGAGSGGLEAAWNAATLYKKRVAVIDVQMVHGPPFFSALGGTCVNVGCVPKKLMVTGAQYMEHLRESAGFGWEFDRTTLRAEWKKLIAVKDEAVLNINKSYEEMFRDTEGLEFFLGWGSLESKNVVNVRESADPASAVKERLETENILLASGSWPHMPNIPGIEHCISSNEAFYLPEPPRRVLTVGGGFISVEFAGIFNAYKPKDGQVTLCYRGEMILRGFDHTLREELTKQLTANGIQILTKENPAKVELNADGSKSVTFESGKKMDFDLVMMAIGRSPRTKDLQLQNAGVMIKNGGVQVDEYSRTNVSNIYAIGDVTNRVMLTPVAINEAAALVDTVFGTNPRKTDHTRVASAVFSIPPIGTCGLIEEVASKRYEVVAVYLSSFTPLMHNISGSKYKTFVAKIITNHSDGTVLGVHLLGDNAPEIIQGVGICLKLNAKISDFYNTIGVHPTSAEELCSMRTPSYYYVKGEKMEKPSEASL
Chain of Trypanothione reductase (Trypanosoma brucei brucei, UniProt P39051) (P39051 whole entry): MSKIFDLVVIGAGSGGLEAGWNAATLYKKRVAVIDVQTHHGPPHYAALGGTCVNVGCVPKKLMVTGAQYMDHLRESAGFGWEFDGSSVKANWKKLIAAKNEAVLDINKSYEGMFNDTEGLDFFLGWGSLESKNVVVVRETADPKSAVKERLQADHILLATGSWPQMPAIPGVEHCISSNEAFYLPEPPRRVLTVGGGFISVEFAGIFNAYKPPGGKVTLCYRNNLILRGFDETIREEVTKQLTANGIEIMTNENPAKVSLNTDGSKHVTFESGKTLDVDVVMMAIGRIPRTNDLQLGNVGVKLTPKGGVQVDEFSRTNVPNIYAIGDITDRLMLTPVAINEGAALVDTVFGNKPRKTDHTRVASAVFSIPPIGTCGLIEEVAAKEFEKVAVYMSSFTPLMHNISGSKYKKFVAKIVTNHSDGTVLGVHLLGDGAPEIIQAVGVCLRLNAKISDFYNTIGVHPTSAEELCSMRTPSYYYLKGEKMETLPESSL

With COC(=O)CN1C(C)=Nc2ccc(Br)cc2C1c1ccccc1 (racemic) the IC50 [1] was 6.8 µM, the IC50 [2] was 19 µM and the IC50 [3] was over 100 µM. For the same molecule, the EC50 [4] was 40 µM.
